In ChEMBL document CHEMBL3091366, “New 5-Aryl-1H-imidazoles display in vitro antitumor activity against apoptosis-resistant cancer models, including melanomas, through mitochondrial targeting” (J Med Chem, 2013):

Legend:
Type in all cases: functional, cell-based
B16-F10 = test: Cytotoxicity against apoptotic-sensitive mouse B16F10 cells assessed as growth inhibition after 72 hrs by MTT-based colorimetric assay; details: B16-F10, 72 h
In short: (§1)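 MTT colorimetric assay, 72 h exposure to the fumarate salt. Read-out is reduction of MTT to formazan by living cells. IC50 is the concentration that reduces the whole cell population by 50%. Six replicates per condition. Where compounds were not tested on every line, apoptosis-sensitive lines were PC3, MCF-7, LoVo and B16F10, and apoptosis-resistant lines were U373, T98G, A549 and SK-MEL-28.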

PC-3 = test: Cytotoxicity against apoptotic-sensitive human PC3 cells assessed as growth inhibition after 72 hrs by MTT-based colorimetric assay; details: Homo sapiens, PC-3, 72 h; in short: as §1
MCF7 = test: Cytotoxicity against apoptotic-sensitive human MCF7 cells assessed as growth inhibition after 72 hrs by MTT-based colorimetric assay; details: Homo sapiens, MCF7, 72 h; in short: as §1
LoVo = test: Cytotoxicity against apoptotic-sensitive human LoVo cells assessed as growth inhibition after 72 hrs by MTT-based colorimetric assay; details: Homo sapiens, LoVo, 72 h; in short: as §1
SK-MEL-28 = test: Cytotoxicity against apoptotic-resistant human SK-MEL-28 cells assessed as growth inhibition after 72 hrs by MTT-based colorimetric assay; details: Homo sapiens, SK-MEL-28, 72 h; in short: as §1
A549 = test: Cytotoxicity against apoptotic-resistant human A549 cells assessed as growth inhibition after 72 hrs by MTT-based colorimetric assay; details: Homo sapiens, A549, 72 h; in short: as §1
T98G = test: Cytotoxicity against apoptotic-resistant human T98G cells assessed as growth inhibition after 72 hrs by MTT-based colorimetric assay; details: Homo sapiens, T98G, 72 h; in short: as §1

Row | Structure (SMILES) | IC50 (B16-F10) | IC50 (PC-3) | IC50 (MCF7) | IC50 (LoVo) | IC50 (SK-MEL-28) | IC50 (A549) | IC50 (T98G)
1 | C=CCCCCOc1ncc(-c2cc(C(F)(F)F)ccc2OC)n1C | 59 µM | 57 µM | 61 µM | 51 µM | 56 µM | 62 µM | 88 µM
2 | C#CCCCCOc1ncc(-c2ccccc2OC)n1C | 34 µM | 21 µM | 10 µM | 11 µM | 38 µM | 22 µM | 35 µM
3 | C=CCCCCOc1ncc(I)n1C | 51 µM | > 100 µM | > 100 µM | 84 µM | > 100 µM | > 100 µM | > 100 µM
4 | Cn1c2cnc1OCC/C=C\CCCCOc1ccccc1-2 | 70 µM | 62 µM | 63 µM | 40 µM | 85 µM | 74 µM | 100 µM
5 | C=CCCCCOc1ncc(-c2cc(C(C)C)ccc2OC)n1C | 7 µM | 9 µM | 18 µM | 3 µM | 3 µM | 4 µM | 6 µM
6 | CCCCOc1ncc(-c2ccccc2OC)n1C | 71 µM | 71 µM | 55 µM | 39 µM | 82 µM | 87 µM | 96 µM
7 | COc1ccc(C)cc1-c1cnc(OCCCCc2ccccc2)n1C | 34 µM | 43 µM | 28 µM | 27 µM | 42 µM | 40 µM | 44 µM
8 | C=CCCCCOc1ncc(-c2cc(Cl)ccc2OC)n1C | 29 µM | 32 µM | 25 µM | 28 µM | 28 µM | 34 µM | 48 µM
9 | C=CCCCCOc1nccn1C | 51 µM | > 100 µM | > 100 µM | > 100 µM | > 100 µM | > 100 µM | > 100 µM
10 | COc1ccccc1-c1cnc(OCC(F)(F)C(F)(F)C(F)(F)C(F)(F)C(F)(F)F)n1C | 38 µM | 72 µM | 63 µM | 51 µM | 66 µM | 83 µM | 78 µM
11 | C=CCCCCOc1nc(-c2ccccc2OC)cn1C | 69 µM | 86 µM | 77 µM | 81 µM | > 100 µM | 91 µM | > 100 µM
12 | COc1ccccc1-c1cnc(OCCCc2ccccc2)n1C | 7 µM | 27 µM | 3 µM | 3 µM | 4 µM | 3 µM | 3 µM
13 | C=CCCCCOc1ncc(-c2cc(F)c(F)cc2OC)n1C | 43 µM | 40 µM | 32 µM | 36 µM | 40 µM | 43 µM | 53 µM
